The species named for data set [1] is Homo sapiens. In words: Binding affinity to 18 bp double-stranded DNA (unknown origin) assessed as DNA stabilization by fluorescence melting assay. Summed up:
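Fluorescence melting in a real-time PCR cycler (excitation 488 nm, emission 520 nm). The HTS target carried 5′-Dabcyl and 3′-fluorescein; the 18 bp duplex was also a target. Mixtures held 0.25 μM DNA plus ligand in 10 mM LiOH, 50 mM KCl, pH 7.4 (H3PO4). Samples were denatured at 95 °C for 5 min, cooled to 30 °C at 0.5 °C/min, then heated to 90 °C and recooled at 0.2 °C/min. Tm came from the first derivative, ≥3 repeats.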

Data set [2] is filed under the species Homo sapiens. Nature of the data set: Binding affinity to human telomeric sequence 5'-AGGGTTAGGGTTAGGGTTAGGGT-3' assessed as change in melting temperature at 10 uM by fluorescence melting assay.
Data set [3] in a line: Stability of the compound assessed as retention time. The format is physicochemical. Summed up: (§1)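 30 μM ligand in 10 mM Tris-HCl, 50 mM KCl, pH 7.5 irradiated at 308 nm (0.022 J/min), 25 °C, for increasing times; analysed by LC on C18 (water/acetonitrile 4–80% gradient with 0.1% formic acid over 20 min, 0.02 mL/min) with positive-mode ESI-MS, m/z 100–2500.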
Data set [4] is filed under the species Homo sapiens. In words: Stabilization of double-stranded DNA (unknown origin) assessed as DNA modifications at 20 to 50 uM measured 20 mins post UV irradiation by PAGE analysis.
The species named for data set [5] is Homo sapiens. In words: Stabilization of single-stranded DNA 5'-GGATGTGAGTGTGAGTGTGAGG-3' (unknown origin) assessed as DNA modifications at 20 to 50 uM measured 20 mins post UV irradiation by PAGE analysis. Summed up:
(§2)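 Tel22 or single-stranded 22-mer 5′-32P end-labelled with T4 kinase; 1 μM DNA in 10 mM Tris, 50 mM KCl, pH 7.5 with increasing ligand, irradiated at 308 nm for variable time (or ligand pre-irradiated 30 min, or non-irradiated); products run on 20% polyacrylamide/7 M urea in 1× TBE, quantified by phosphorimaging.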

The species named for data set [6] is Homo sapiens. Nature of the data set: Stabilization of G-quadruplex folded telomeric sequence Tel22 DNA (unknown origin) assessed as DNA modifications at 20 to 50 uM measured 20 mins post UV irradiation by PAGE analysis. In short, it runs like this: as §2
For data set [7], the species on record is Homo sapiens. Nature of the data set: Binding affinity to G-quadruplex folded telomeric sequence Tel22 DNA (unknown origin) assessed as DNA stabilization measured 25 mins post UV irradiation by circular dichroism spectral analysis. In general terms: CD spectra are sensitive to the conformation of chiral molecules.
The species entered for data set [8] is Homo sapiens. In words: Binding affinity to G-quadruplex folded telomeric sequence Tel22 DNA (unknown origin) assessed as DNA stabilization at 8 uM by circular dichroism spectral analysis relative to control.
Data set [9] can be described thus: Stability of the compound assessed as retention time after 3 mins of UV irradiation. As to conditions: 0.05 h. The format is physicochemical. In short, it runs like this:
as §1

A short description of data set [10]: Stability of the compound assessed as retention time after 25 mins of UV irradiation. The format is physicochemical. In short, it runs like this:
as §1

The species entered for data set [11] is Homo sapiens. Nature of the data set: Binding affinity to human telomeric sequence 5'-AGGGTTAGGGTTAGGGTTAGGGT-3' assessed as thermal stability by fluorescence melting assay relative to control. In short, it runs like this:
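Fluorescence melting on a LightCycler (ex 488, em 520 nm); 0.25 μM 5′-Dabcyl/3′-fluorescein HTS oligo in 10 mM LiOH, 50 mM KCl, pH 7.4 (H3PO4); ligand 0.5–10 μM; denatured 95 °C 5 min, cooled to 30 °C, melted 0.2 °C/min to 90 °C; Tm from first derivative; ≥3 repeats.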

The next data set relates to DNA. In words: Binding affinity to calf thymus DNA assessed as DNA stabilization at 8 uM by circular dichroism spectral analysis. Particulars: Bos taurus.
For data set [12], the species on record is Homo sapiens. Nature of the data set: Binding affinity to G-quadruplex folded telomeric sequence Tel22 DNA (unknown origin) assessed as DNA stabilization at 8 uM by circular dichroism spectral analysis.
Data set [13] can be described thus: Stability of the compound assessed as retention time after 100 mins of UV irradiation. Type of data set: physicochemical. In short, it runs like this:
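Ligand (30 μM) in 10 mM Tris-HCl, 50 mM KCl, pH 7.5 was irradiated at 308 nm (0.022 J/min) at 25 °C for increasing times. Samples ran on C18 HPLC at 0.02 mL/min with a water/acetonitrile gradient (0.1% formic acid) of 4–80% over 20 min. Detection was positive-mode ESI-MS (4.5 kV, m/z 100–2500).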

Activity calls are given as the source filed them. The calls are words filed in the database; no cut-off is given here.

Regarding `Cc1c(CCC(=O)NCCCn2ccnc2)c(=O)oc2cc3occ(-c4ccc(F)cc4)c3cc12`, the outcome in the data set listed under Homo sapiens [1] was inactive.
For the molecule `Cc1cc2c3c([n+](C)c4ccc(F)cc4c3c1)-c1cc(F)ccc1N2C`, in the data set filed under Homo sapiens [2], the deltaTm worked out at 30 °C.
On the same count and under the same terms, the figure for `CN(C)c1ccc(Nc2c3ccc(NC(=O)CCN4CCCC4)cc3nc3cc(NC(=O)CCN4CCCC4)ccc23)cc1` is 32 °C.
As to `Cc1c(CC(=O)N2CCN(C)CC2)c(=O)oc2cc3occ(-c4ccc(Cl)cc4)c3cc12`, the Retention_time in data set [3] was determined as 17.2 min; in [9], 16.1 min; in [10] it was 16.1 min. Further, the outcome in the data set listed under Homo sapiens [4], in the data set listed under Homo sapiens [5] and in the data set filed under Homo sapiens [6] was Active. In addition, the outcome in the data set listed under Homo sapiens [7], in the data set filed under Homo sapiens [8], in the data set listed under Homo sapiens [1], in the data set listed under Homo sapiens [11], in the data set with DNA and in the data set filed under Homo sapiens [12] was inactive.
As to `COc1ccc(-c2coc3cc4oc(=O)c(CC(=O)N5CCN(CCO)CC5)c(C)c4cc23)cc1`, the result in the data set filed under Homo sapiens [1] was inactive.
Still for that read-out and setting: the entry for `Cc1c(CCC(=O)N2CCN(C)CC2)c(=O)oc2cc3occ(-c4ccccc4)c3cc12` is “inactive”.
For `Cc1c(CC(=O)N(C)C2CCN(C)CC2)c(=O)oc2c(C)c3occ(-c4ccccc4)c3cc12`, the Retention_time is 17 min in data set [3], 16.6 min in [13], 16.6 min in [9] and 16.6 min in data set [10]. Further, the result in the data set filed under Homo sapiens [4], in the data set listed under Homo sapiens [5] and in the data set listed under Homo sapiens [6] was Active. For the same molecule, the result in the data set filed under Homo sapiens [7], in the data set filed under Homo sapiens [8], in the data set filed under Homo sapiens [1], with DNA and in the data set filed under Homo sapiens [12] was inactive.

The record behind these values is ChEMBL document CHEMBL2311519, “Identification and characterization of new DNA G-quadruplex binders selected by a combination of ligand and structure-based virtual screening approaches” (J Med Chem, 2013).
